≈ marks a conversion by molar mass, not a printed value.
Test system: H. pylori
Assay: In vitro assay against Helicobacter pylori, broth micro-well dilution method
Assay type: cell-based
Conditions: for MIC: Helicobacter pylori, read-out: Mean of H. pylori inhibitory % MIC; for anti-H. pylori activity (in words): Table 2
Procedure, shortened: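 Test compound and clarithromycin (positive control) dissolved in DMSO and tested in 96-well plates at 125–0.24 µg against an H. pylori inoculum suspension. Readout: MTT colour at 620 nm on a microplate reader. MIC is the lowest concentration with no change in MTT colour. MIC90 (90% inhibition) is calculated from dose-response curves. Determinations done three times.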

Structure (SMILES)	MIC	anti-H. pylori activity (in words)
O=c1cc(-c2ccc(O)c(O)c2)oc2cc(O)cc(O)c12 [Compound 7, luteolin]		moderate to low inhibitory activities
COc1cc([C@H]2OC[C@H]3[C@@H]2CO[C@@H]3c2cc(OC)c(O)c(OC)c2)cc(OC)c1O [Compound 4, syringaresinol]	0.98 µg/mL (≈ 2.34 µM)	
C=C[C@@]1(C)C=C2CC[C@@H]3[C@](C)(CCC[C@@]3(C)C(=O)O)[C@H]2CC1 [Compound 2, pimaric acid]		moderate to low inhibitory activities
COc1cc(-c2cc(=O)c3c(O)cc(O)cc3o2)ccc1O [Compound 5, chrysoeriol]		moderate to low inhibitory activities
CC[C@H]1OC(=O)[C@H](C)[C@@H](O[C@H]2C[C@@](C)(OC)[C@@H](O)[C@H](C)O2)[C@H](C)[C@@H](O[C@@H]2O[C@H](C)C[C@H](N(C)C)[C@H]2O)[C@](C)(OC)C[C@@H](C)C(=O)[C@H](C)[C@@H](O)[C@]1(C)O [Clarithromycin, clarithromycin, reference compound]	1.95 µg/mL (≈ 2.61 µM)	

The next lines start with results.

MIC	Structure (SMILES)	anti-H. pylori activity (in words)
1.95 µg/mL (≈ 12.8 µM)	COC(=O)c1ccc(O)cc1 [Compound 9, methylparaben]	
0.98 µg/mL (≈ 2.12 µM)	COc1ccc(-c2cc(=O)c3c(O)cc(O[C@@H]4O[C@H](CO)[C@@H](O)[C@H](O)[C@H]4O)cc3o2)cc1O [Compound 8, diosmetin-7-O-β-D-glucopyranoside]	
1.95 µg/mL (≈ 7.22 µM)	O=c1cc(-c2ccc(O)cc2)oc2cc(O)cc(O)c12 [Compound 6, apigenin]	
0.48 µg/mL (≈ 3.48 µM)	O=C(O)c1ccc(O)cc1 [Compound 10, p-hydroxybenzoic acid]	
